Laboratory results from ChEMBL document CHEMBL4138250, “Regioselective IBX-Mediated Synthesis of Coumarin Derivatives with Antioxidant and Anti-influenza Activities” (J Nat Prod, 2017).
Converted amounts (≈) assume the structure as drawn.

Experiments:
Influenza A virus [1] = experiment: Antiviral activity against Influenza A virus (A/Puerto Rico/8/34(H1N1)) infected in A549 cells assessed as reduction in viral titer after 24 to 48 hrs by hemagglutination test; assay type: functional, organism-based; conditions: A/Puerto Rico/8/1934(H1N1)
Method in brief: (§1)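 Confluent A549 monolayers (DMEM, 10% FBS) infected with PR8 at MOI 0.0001 for 1 h at 37 °C, PBS-washed, then kept in 2% FBS medium. Compounds in DMSO were diluted in DMEM to final 30, 40, 60, 80 or 120 μg/mL, added after adsorption and kept to the end. DMSO was at most 0.2%, with matching DMSO-treated controls and mock infection. Supernatant HAU read at 24 and 48 h with human type 0 Rh+ erythrocytes.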

A549 [2] = experiment: Cytotoxicity against human A549 cells assessed as reduction in cell viability up to 120 ug/ml after 24 hrs by microscopic analysis; assay type: cell-based; conditions: a549, 24 h
Method in brief: (§2)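 A549 cells seeded at 2 × 10^5/mL; after 24 h, exposed to compounds at 10−120 μg/mL for a further 24 h. Viability assessed by microscopic examination, Trypan blue (0.02%) exclusion and MTT reduction. Cytotoxicity expressed as % reduction in viable cells relative to cultures treated with DMSO alone.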

A549 [3] = experiment: Cytotoxicity against human A549 cells assessed as reduction in cell viability up to 120 ug/ml after 24 hrs by MTT assay; assay type: cell-based; conditions: a549, 24 h; method in brief: as §2
[4] = Antioxidant activity assessed as DPPH radical scavenging activity incubated for 30 mins under dark condition; assay type: functional
Method in brief: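 Compounds serially diluted in EtOH (0.01−100 mg/mL) and added to freshly prepared DPPH (6 × 10−5 M in EtOH). Mixture shaken, kept 30 min in the dark, then absorbance read at 517 nm against a solvent blank. % scavenging is relative to a DPPH-only control, corrected for sample colour without DPPH. IC50 is the concentration giving 50% inhibition; triplicate runs.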

A549 [5] = experiment: Cytotoxicity against human A549 cells assessed as reduction in cell viability up to 120 ug/ml after 24 hrs by tryphan blue exclusion assay; assay type: cell-based; conditions: a549, 24 h; method in brief: as §2
Influenza A virus [6] = experiment: Antiviral activity against Influenza A virus (A/Puerto Rico/8/34(H1N1)) infected in A549 cells assessed as reduction in viral titer at 120 ug/ml after 24 to 48 hrs by hemagglutination test relative to control; assay type: functional, A/Puerto Rico/8/1934(H1N1); parameters: scale not given: the % may be the effect or the level left; method in brief: as §1

Row | SMILES | Activity (Influenza A virus [1]) | IC50 (Influenza A virus [1]) [µg/mL] | Activity (A549 [2]) | Activity (A549 [3]) | IC50 [4] [µg/mL] | Activity (A549 [5]) | Activity (Influenza A virus [6]) [%]
1 | O=c1ccc2cc(O)c(O)c(O)c2o1 | Dose-dependent effect | 69.9 (≈ 0.36 mM) | Non-Toxic | Non-Toxic | 8700 (≈ 44.8 mM) | Non-Toxic | –
2 | Nc1ccc2c(C(F)(F)F)cc(=O)oc2c1 | Dose-dependent effect | 51 (≈ 0.223 mM) | Non-Toxic | Non-Toxic | – | Non-Toxic | –
3 | O=c1ccc2c(O)c(O)ccc2o1 | Dose-dependent effect | 106 (≈ 0.598 mM) | Non-Toxic | Non-Toxic | – | Non-Toxic | 50
4 | O=c1ccc2ccc(O)cc2o1 [UMBELLIFERONE] | Dose-dependent effect | 110 (≈ 0.678 mM) | Non-Toxic | Non-Toxic | > 200000 | Non-Toxic | 50
5 | O=c1ccc2ccc(O)c(O)c2o1 [DAPHNETIN] | – | 146 (≈ 0.818 mM) | – | – | 27200 (≈ 153 mM) | – | –
6 | O=c1ccc2c(O)c(O)c(O)cc2o1 | Dose-dependent effect | 47.9 (≈ 0.247 mM) | Non-Toxic | Non-Toxic | 2500 (≈ 12.9 mM) | Non-Toxic | –
7 | O=c1ccc2cc(O)c(O)cc2o1 [ESCULETIN] | – | – | – | – | 37700 (≈ 212 mM) | – | –
8 | COc1cc2ccc(=O)oc2c(O)c1O [FRAXETIN] | – | – | – | – | 39200 (≈ 188 mM) | – | –
9 | Cc1cc(=O)oc2c(O)c(O)ccc12 [4-METHYLDAPHNETIN] | Dose-dependent effect | 91.5 (≈ 0.476 mM) | Non-Toxic | Non-Toxic | 22000 (≈ 114 mM) | Non-Toxic | –
10 | O=c1cc(O)c2ccc(O)c(O)c2o1 | – | – | – | – | 24100 (≈ 124 mM) | – | –
11 | Nc1ccc2c(C(F)(F)F)cc(=O)oc2c1O | Dose-dependent effect | 47.8 (≈ 0.195 mM) | Non-Toxic | Non-Toxic | 9300 (≈ 37.9 mM) | Non-Toxic | –
12 | O=c1ccc2cc(O)ccc2o1 [6-HYDROXYCOUMARIN] | Dose-dependent effect | 110 (≈ 0.678 mM) | Non-Toxic | Non-Toxic | > 200000 | Non-Toxic | 50
